Where a chain is given by its changes, count along the chain named.
Columns and labels:
[1] = tested on: T1, Nonstructural protein 5A (Hepatitis C virus), Q5L478 [Y93H]; assay: Inhibition of NS5A Y93H mutant in HuH7 cell infected HCV genotype 1a H77 assessed as decrease in viral replication after 4 days by luciferase reporter gene assay relative to wild type protein; conditions: Hepatitis C virus (isolate H77)
T1 sequence (whole entry): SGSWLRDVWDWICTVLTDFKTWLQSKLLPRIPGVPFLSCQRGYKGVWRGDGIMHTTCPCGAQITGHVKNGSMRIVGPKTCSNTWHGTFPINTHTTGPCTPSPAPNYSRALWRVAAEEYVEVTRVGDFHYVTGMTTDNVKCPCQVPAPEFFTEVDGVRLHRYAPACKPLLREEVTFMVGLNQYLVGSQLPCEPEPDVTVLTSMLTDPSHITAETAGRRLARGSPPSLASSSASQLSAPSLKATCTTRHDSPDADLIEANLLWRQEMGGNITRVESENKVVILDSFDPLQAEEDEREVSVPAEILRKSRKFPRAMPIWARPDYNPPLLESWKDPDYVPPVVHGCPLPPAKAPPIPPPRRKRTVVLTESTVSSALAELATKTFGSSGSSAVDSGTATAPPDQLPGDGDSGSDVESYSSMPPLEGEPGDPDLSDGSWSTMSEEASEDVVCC
Procedure, shortened: (§1)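 Stable subgenomic luciferase replicons in Huh-7 cells: genotype 1a-H77 carrying NS5A substitutions M28T, Q30E, Q30R, Y93C, Y93H or Y93N, tested alongside the wild-type replicon. Cells are incubated 4 days with compound in DMEM with 5% FBS. Luciferase read-out, EC50 by 4-parameter logistic fit, and fold change versus wild type.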

[2] = tested on: T2, Nonstructural protein 5A (Hepatitis C virus), Q5L478 [Y93N]; assay: Inhibition of NS5A Y93N mutant in HuH7 cell infected HCV genotype 1b Con1 assessed as decrease in viral replication after 4 days by luciferase reporter gene assay relative to wild type protein; conditions: Hepatitis C virus (isolate Con1)
T2 sequence (whole entry): T1 sequence (whole entry) with H93N
Procedure, shortened: as §1, with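 “1b-Con1” for “1a-H77”, “NS5A” for “NS5A substitutions M28T, Q30E, Q30R, Y93C,”, “from a” for “by”, “expressed as” for “and”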

[3] = Tmax in rat at 3 mg/kg, po by LC-MS method; type: ADME, organism-based; conditions: in vivo
Procedure, shortened: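 Single 3 mg/kg oral dose in rat, formulated in 40:20:20:20 (w/w) Phosol 53 MCT:PEG-400:Poloxamer 124:Cremophor RH40. Heparinized plasma drawn at 0.25, 0.5, 1, 2, 4, 6, 9, 12 and 24 h. Acetonitrile protein precipitation, then LC-MS in negative-ion MRM mode. Levels read from peak-area ratio to internal standard against spiked standards by linear regression; LOQ ~20 ng/mL.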

[4] = Cmax in mouse at 3 mg/kg, po by LC-MS method; type: ADME, organism-based; design: dose 3 mg/kg, route oral; conditions: in vivo
Procedure, shortened: (§2)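 Single dose, 3 mg/kg, in mouse or rat. IV vehicle: DMSO:Tween 80:PEG-400:D5W 2:5:20:73 (v/v). PO vehicle: Phosol 53 MCT:PEG-400:Poloxamer 124:Cremophor RH40 40:20:20:20 (w/w). Acetonitrile protein precipitation, then LC-MS/MS in negative-ion MRM against an internal standard; LOQ ~20 ng/mL.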

[5] = Drug level in rat at 3 mg/kg, po at 24 hrs by LC-MS method; type: ADME, organism-based; conditions: in vivo, read-out: Drug uptake; procedure, shortened: as §2
[6] = Cmax in rat at 3 mg/kg, po by LC-MS method; type: ADME, organism-based; design: dose 3 mg/kg, route oral; conditions: in vivo; procedure, shortened: as §2
[7] = tested on: T2, Nonstructural protein 5A (Hepatitis C virus), Q5L478 [Y93N]; assay: Inhibition of NS5A Y93N mutant in HuH7 cell infected HCV genotype 1a H77 assessed as decrease in viral replication after 4 days by luciferase reporter gene assay relative to wild type protein; conditions: Hepatitis C virus (isolate H77); procedure, shortened: as §1
[8] = Oral bioavailability in dog at 2.5 mg/kg by LC-MS method; type: ADME, organism-based, Canis lupus familiaris; conditions: in vivo
Procedure, shortened: (§3)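 Single dose in dog or monkey, 1 mg/kg IV or 2.5 mg/kg PO. Plasma drug measured by LC-MS after acetonitrile protein precipitation with an internal standard. Quantified by linear regression of parent/internal-standard peak-area ratio against spiked standards.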

[9] = Half life in mouse at 3 mg/kg, iv by LC-MS method; type: ADME, organism-based; conditions: in vivo; procedure, shortened: as §2
[10] = Cmax in monkey at 2.5 mg/kg, po by LC-MS method; type: ADME, organism-based, Macaca mulatta; design: dose 2.5 mg/kg, route oral; conditions: rhesus monkey, in vivo; procedure, shortened: as §3
[11] = Drug level in monkey at 2.5 mg/kg, po at 24 hrs by LC-MS method; type: ADME, organism-based, Macaca mulatta; conditions: rhesus monkey, in vivo, read-out: Drug uptake; procedure, shortened: as §3
[12] = Oral bioavailability in rat at 3 mg/kg by LC-MS method; type: ADME, organism-based; conditions: in vivo; procedure, shortened: as §2
[13] = Half life in rat at 3 mg/kg, iv by LC-MS method; type: ADME, organism-based; conditions: in vivo; procedure, shortened: as §2
[14] = Apparent volume of distribution in monkey at 1 mg/kg, iv by LC-MS method; type: ADME, organism-based, Macaca mulatta; conditions: rhesus monkey, in vivo, read-out: Vc; procedure, shortened: as §3
[15] = AUClast in monkey at 1 mg/kg, iv by LC-MS method; type: ADME, organism-based, Macaca mulatta; design: dose 1 mg/kg, time 0 - last, route intravenous; conditions: rhesus monkey, in vivo; procedure, shortened: as §3
[16] = Oral bioavailability in mouse at 3 mg/kg by LC-MS method; type: ADME, organism-based; conditions: in vivo; procedure, shortened: as §2
[17] = target: T3, Nonstructural protein 5A (Hepatitis C virus) (UniProt Q5L478); assay: Inhibition of NS5A M28T mutant in HuH7 cell infected HCV genotype 1a H77 assessed as decrease in viral replication after 4 days by luciferase reporter gene assay relative to wild type protein; conditions: Hepatitis C virus (isolate H77); procedure, shortened: as §1
T3 sequence (whole entry): T1 sequence (whole entry) with H93Y

COC(=O)N[C@H](C(=O)N1CCC[C@H]1c1nc2cc([C@H]3CC[C@H](c4cc5nc([C@@H]6CCCN6C(=O)[C@@H](NC(=O)OC)[C@@H](C)OC)[nH]c5cc4F)N3c3cc(F)c(N4CCC(c5ccc(F)cc5)CC4)c(F)c3)c(F)cc2[nH]1)[C@@H](C)OC [PIBRENTASVIR]
fold change (FC) [1]: 6.7 | fold change (FC) [2]: 0.6 | Tmax [3]: 5.3 h | Cmax [4]: 1140 nM | concentration at 24 h [5]: 41 nM | Cmax [6]: 250 nM | fold change (FC) [7]: 6.7 | bioavailability [8]: 29.8% | half-life [9]: 2 h | Cmax [10]: 260 nM | concentration at 24 h [11]: 17 nM | bioavailability [12]: 9.9% | half-life [13]: 6.2 h | Vd [14]: 0.07 L/kg | AUC(0-t) [15]: 6470 ng·h/mL | bioavailability [16]: 7.9% | fold change (FC) [17]: 2.1

From ChEMBL document CHEMBL4177761, “Highlights of the Structure-Activity Relationships of Benzimidazole Linked Pyrrolidines Leading to the Discovery of the Hepatitis C Virus NS5A Inhibitor Pibrentasvir (ABT-530)” (J Med Chem, 2018)
